In ChEMBL document CHEMBL1143366, “Synthesis and antitumor activity of novel enediyne-linked pyrrolo[2,1-c][1,4]benzodiazepine hybrids” (Bioorg Med Chem, 2009):
Activity calls are given as the source filed them. The calls are words filed in the database; no cut-off is given here.

Tests used:
[1] = system: NCI-H1355; test: Cytotoxicity against human NCI-H1355 cells assessed as survival at 4 uM after 24 hrs by MTT assay; format: functional; details: NCI-H1355, 24 h, read-out: Survival
Method in brief: (§1)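 Cells seeded at 2500 cells/well, incubated overnight, then exposed to agents at 4 µM for 24 h. Medium replaced with MTT dye, 2 h at 37 °C. Formazan dissolved in DMSO, absorbance read at 540 nm. Survival expressed as % of untreated control.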

[2] = Cell cycle arrest in human 293T cells assessed as accumulation at sub-G1 phase at 4 uM after 24 hrs using propidium iodide staining by FACS; format: functional, cell-based; details: HEK-293T
Method in brief: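 293T cells exposed to 4 µM agents for 24 h, harvested by trypsinization and fixed in 50% cold ethanol at −20 °C. Washed in PBS, then RNase A (100 µg/mL) for 20 min at 37 °C. DNA content of 10,000 events read by flow cytometry. Result is % of cells in the sub-G1 peak.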

[3] = Cytotoxicity against human 293T cells assessed as survival at 4 uM after 24 hrs by MTT assay; format: cell-based, HEK-293T; details: read-out: Survival; method in brief: as §1
[4] = system: A2058; test: Cytotoxicity against human A2058 cells assessed as survival at 4 uM after 24 hrs by MTT assay; format: functional; details: A2058, 24 h, read-out: Survival; method in brief: as §1
[5] = system: A-375; test: Cytotoxicity against human A375 cells assessed as survival at 4 uM after 24 hrs by MTT assay; format: functional; details: A-375, 24 h, read-out: Survival; method in brief: as §1
[6] = system: MCF7; test: Cytotoxicity against human MCF7 cells assessed as survival at 4 uM after 24 hrs by MTT assay; format: functional; details: MCF7, 24 h, read-out: Survival; method in brief: as §1
[7] = system: HEK-293T; test: Induction of apoptosis in human 293T cells at 4 uM after 24 hrs using annexin V-FITC staining by FACS; format: functional
Method in brief: (§2)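 293T cells were treated for 24 h with 4 µM agent or graded concentrations, then harvested by trypsinization and centrifugation. Annexin V-FITC was added to 10⁶ cells per sample, with simultaneous PI staining. About 10,000 cells per group were analysed by flow cytometry, with annexin V⁺/PI⁻ scored as early apoptotic.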

[8] = system: HEK-293T; test: Induction of apoptosis in human 293T cells assessed as degradation of caspase 3 at 4 uM after 24 hrs by Western blot analysis; format: functional, cell-based
Method in brief: (§3)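 293T cells were exposed for 24 h to graded concentrations (0, 1, 2 and 4 µM shown) or to 4 µM agent. Cell lysates were immunoblotted for caspase-3 (CPP32) and p53, with actin as the loading control. Primary antibody ran 2 h at room temperature or overnight at 4 °C, then HRP secondary 1 h at room temperature, with chemiluminescent detection.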

[9] = system: HEK-293T; test: Induction of apoptosis in human 293T cells assessed as change in morphology at 4 uM after 24 hrs; format: functional, cell-based
Method in brief: (§4)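 293T cells (5×10⁵/well) were grown for one day, then treated for 24 h with 4 µM agent or graded concentrations. Morphology was photographed by phase-contrast microscopy at 200×.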

[10] = system: HEK-293T; test: Induction of apoptosis in human 293T cells assessed as decrease in p53 protein expression at 4 uM after 24 hrs by Western blot analysis; format: functional, cell-based; method in brief: as §3
[11] = system: OVCAR-8; test: Cytotoxicity against human OVCAR8 cells after 24 hrs by MTT assay; format: functional; details: OVCAR-8, 24 h
[12] = system: OVCAR-3; test: Cytotoxicity against human OVCAR-3 cells after 24 hrs by MTT assay; format: functional; details: OVCAR-3, 24 h
[13] = system: SK-MEL-2; test: Cytotoxicity against human SK-MEL-2 cells after 24 hrs by MTT assay; format: functional; details: SK-MEL-2, 24 h
[14] = system: BT-549; test: Cytotoxicity against human BT549 cells after 24 hrs by MTT assay; format: functional; details: BT-549, 24 h
[15] = system: HEK-293T; test: Induction of apoptosis in human 293T cells assessed as early apoptotic cells at 4 uM after 24 hrs using annexin V-FITC/propidium iodide staining by flow cytometry; format: functional; method in brief: as §2
[16] = system: T47D; test: Cytotoxicity against human T47D cells after 24 hrs by MTT assay; format: functional
[17] = system: MCF7; test: Cytotoxicity against human MCF7 cells after 24 hrs by MTT assay; format: functional; details: MCF7, 24 h
[18] = system: HEK-293T; test: Induction of apoptosis in human 293T cells assessed as necrotic cells at 1 uM after 24 hrs using annexin V-FITC/propidium iodide staining by FACS; format: functional; method in brief: as §2
[19] = system: HEK-293T; test: Induction of apoptosis in human 293T cells assessed as degradation of caspase 3 after 24 hrs by Western blot analysis; format: functional, cell-based; method in brief: as §3
[20] = system: HEK-293T; test: Induction of apoptosis in human 293T cells assessed as necrotic cells at 4 uM after 24 hrs using annexin V-FITC/propidium iodide staining by flow cytometry; format: functional; method in brief: as §2
[21] = system: HEK-293T; test: Induction of apoptosis in human 293T cells assessed as DNA repair deficiency at > 2 uM; format: functional, cell-based; method in brief: as §3
[22] = system: SW-620; test: Cytotoxicity against human SW620 cells after 24 hrs by MTT assay; format: functional; details: SW-620, 24 h
[23] = system: MOLT-4; test: Cytotoxicity against human MOLT4 cells after 24 hrs by MTT assay; format: functional; details: MOLT-4, 24 h
[24] = system: HEK-293T; test: Induction of apoptosis in human 293T cells assessed as decrease in p53 protein expression at 1 uM after 24 hrs by Western blot analysis; format: functional, cell-based; method in brief: as §3
[25] = system: HEK-293T; test: Induction of apoptosis in human 293T cells assessed as change in morphology after 24 hrs; format: functional, cell-based; method in brief: as §4
[26] = system: HEK-293T; test: Induction of apoptosis in human 293T cells assessed as early apoptotic cells at 1 uM after 24 hrs using annexin V-FITC/propidium iodide staining by FACS; format: functional; method in brief: as §2
[27] = system: HEK-293T; test: Induction of apoptosis in human 293T cells assessed as early apoptotic cells at 2 uM after 24 hrs using annexin V-FITC/propidium iodide staining by FACS; format: functional; method in brief: as §2
[28] = system: CCRF-CEM; test: Cytotoxicity against human CCRF-CEM cells after 24 hrs by MTT assay; format: functional
[29] = system: RPMI-8226; test: Cytotoxicity against human RPMI8226 cells after 24 hrs by MTT assay; format: functional; details: RPMI-8226, 24 h
[30] = system: RXF 393; test: Cytotoxicity against human RXF393 cells after 24 hrs by MTT assay; format: functional; details: RXF 393, 24 h
[31] = system: MDA-MB-435; test: Cytotoxicity against human MDA-MB-435 cells after 24 hrs by MTT assay; format: functional; details: MDA-MB-435, 24 h
[32] = system: CAKI-1; test: Cytotoxicity against human Caki1 cells after 24 hrs by MTT assay; format: functional; details: CAKI-1, 24 h
[33] = system: IGROV-1; test: Cytotoxicity against human IGROV1 cells after 24 hrs by MTT assay; format: functional; details: IGROV-1, 24 h
[34] = system: HEK-293T; test: Induction of apoptosis in human 293T cells assessed as necrotic cells at 2 uM after 24 hrs using annexin V-FITC/propidium iodide staining by FACS; format: functional; method in brief: as §2

With COc1cc2c(cc1OC/C=C\COCC#Cc1ccccc1C#Cc1ccccc1)N=C[C@@H]1CCCN1C2=O the viability at 4 µM [1] was 44%, the Activity [2] was 15.6% and the viability at 24 h, 4 µM [3] was 44%. It also gave a viability at 4 µM [4] of 39.1%, a viability at 4 µM [5] of 33.9% and a viability at 4 µM [6] of 44%.
COc1cc2c(cc1OCCCCC#Cc1ccccc1C#Cc1ccccc1)N=C[C@@H]1CCCN1C2=O showed a viability at 4 µM [1] of 75.2%, an Activity [2] of 13.2% and a viability at 24 h, 4 µM [3] of 19.2%. It also gave a viability at 4 µM [4] of 49.5%, a viability at 4 µM [5] of 28.3% and a viability at 4 µM [6] of 85.2%.
Molecule COc1cc2c(cc1O)N=C[C@@H]1CCCN1C2=O has a viability at 4 µM [1] of 73.9%, an Activity [2] of 10% and a viability at 24 h, 4 µM [3] of 68.9%. The viability at 4 µM [4] was 63.4%, the viability at 4 µM [5] was 50.2% and the viability at 4 µM [6] was 72.3%.
COc1cc2c(cc1OC/C=C/COCCC#Cc1ccccc1C#Cc1ccccc1)N=C[C@@H]1CCCN1C2=O showed a viability at 4 µM [1] of 85.2%, an Activity [2] of 13.6% and a viability at 24 h, 4 µM [3] of 35.2%. For the same molecule, the viability at 4 µM [4] was 46.2%, the viability at 4 µM [5] was 33.4% and the viability at 4 µM [6] was 59.2%.
In the case of COc1cc2c(cc1OCC=CCOCCC#Cc1ccccc1C#Cc1ccccc1)N=C[C@@H]1CCCN1C2=O, the viability at 4 µM [1] is reported as 71%, the Activity [2] is reported as 13.3% and the viability at 24 h, 4 µM [3] is reported as 60.7%. The viability at 4 µM [4] was 84.5%, the viability at 4 µM [5] was 85.7% and the viability at 4 µM [6] was 83.8%.
With COc1cc2c(cc1OCCCCCCNC(=O)c1cc3ccccc3[nH]1)N=C[C@@H]1CCCN1C2=O the Activity [7] was 19.4%, the Activity [8] was “Active” and the Activity [9] was “Active”. The Activity [10] was “Active”.
COc1cc2c(cc1OCCCC#Cc1ccccc1C#Cc1ccccc1)N=C[C@@H]1CCCN1C2=O gave a GI50 [11] of 0.394 µM, a GI50 [12] of 0.52 µM and a viability at 4 µM [1] of 87.7%. For the same molecule, the GI50 [13] was 0.924 µM, the GI50 [14] was 0.641 µM and the Activity [2] was 14.5%. It also gave an Activity [15] of 1.5%, a GI50 [16] of 0.779 µM and an Activity [7] of 25.4%. For the same molecule, the Activity [8] was “Active”, the GI50 [17] was 0.305 µM and the Activity [18] was 13.7%. The Activity [19] was “Dose-dependent effect”, the Activity [20] was 17.4% and the Activity [21] was “Active”. The GI50 [22] was 0.478 µM, the GI50 [23] was 0.648 µM and the viability at 24 h, 4 µM [3] was 28.7%. For the same molecule, the Activity [24] was “inactive”, the viability at 4 µM [4] was 47.2% and the Activity [25] was “Dose-dependent effect”. The Activity [26] was 2.1%, the Activity [27] was 2.2% and the viability at 4 µM [5] was 22.3%. For the same molecule, the viability at 4 µM [6] was 49.7%, the GI50 [28] was 0.422 µM and the GI50 [29] was 0.285 µM. For the same molecule, the GI50 [30] was 0.686 µM, the GI50 [31] was 0.468 µM and the Activity [10] was “Active”. The GI50 [32] was 0.485 µM, the GI50 [33] was 0.549 µM and the Activity [34] was 14.5%.
COc1cc2c(cc1OCC#Cc1ccccc1C#Cc1ccccc1)N=C[C@@H]1CCCN1C2=O gave a viability at 4 µM [1] of 70.9%, an Activity [2] of 6.3% and a viability at 24 h, 4 µM [3] of 48.9%. The viability at 4 µM [4] was 46.1%, the viability at 4 µM [5] was 13.1% and the viability at 4 µM [6] was 48.9%.
In the case of COc1cc2c(cc1OC/C=C/COCC#Cc1ccccc1C#Cc1ccccc1)N=C[C@@H]1CCCN1C2=O, the viability at 4 µM [1] is reported as 67.4%, the Activity [2] is reported as 13.9% and the viability at 24 h, 4 µM [3] is reported as 48.4%. It also gave a viability at 4 µM [4] of 43%, a viability at 4 µM [5] of 42.9% and a viability at 4 µM [6] of 70.4%.
